The source of these data is publication PMC3573876 (The Journal of antibiotics, 2012).

In series [1] the test system is epidermal growth factor receptor (EGFR). The conditions noted are these: cell-free ELISA assay; cited from earlier work.
Series [2] deals with vascular endothelial growth factor receptor-1/fms-like tyrosine kinase-1 (VEGFR-1/Flt-1). The conditions noted are these: cell-free ELISA assay; cited from earlier work. Background: In an ELISA, binding on a coated surface is turned into a signal by an enzyme label.
In series [3] the test system is human epidermal growth factor receptor-2 (HER2/ErbB-2). To be noted: cell-free ELISA assay; cited from earlier work.
Series [4] in a line: Cytotoxicity assay. It is filed as cell-based. To be noted: human, MCF-7 breast carcinoma cells. Summed up:
(§1)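 Cells were exposed continuously to the test compound for 72 h, then stained with sulforhodamine B. IC50 was the concentration that reduced staining by 50% relative to untreated controls. Positive controls were run alongside. MCF-7 came from a cancer-centre stock, NCI-H460 from ATCC, and SF-268 from the NCI Developmental Therapeutics Program.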

Series [5] can be described thus: Cytotoxicity assay. It is filed as cell-based. To be noted: human, NCI-H460 large cell lung carcinoma cells. Summed up:
as §1

Series [6] is described as follows: Cytotoxicity assay. It is filed as cell-based. The conditions noted are these: human, SF-268 astrocytoma cells. Summed up:
as §1

Series [7] deals with activated p65 subunits of NF-κB in the nucleus of HeLa cells. Nature of the series: ELISA based NF-κB p65 inhibitory assay. It is filed as cell-based, human. To be noted: for IC50: read-out: NF-κB inhibitory activity IC50 values, p65 binding, HeLa cells, ELISA.
In series [8] the test system is HepG2 (hepatocellular carcinoma). The conditions noted are these: HepG2 human cell line; cited from earlier work.
The target of the next series is EGFR tyrosine kinase (Homo sapiens, UniProt P00533). Description: EGFR enzymatic assay. The conditions noted are these: read-out: EGFR inhibition IC50; luminescence kinase assay. It is filed as biochemical.
For a further series, the system named is A549 (adenocarcinoma). The conditions noted are these: A549 human cell line; cited from earlier work.
Series [9] in a line: Cytotoxicity assay. The conditions noted are these: human. It is filed as cell-based.
A short description of series [10]: Cytotoxicity assay. To be noted: human. It is filed as cell-based. The source holds these as a separate data set.

Sequence of EGFR tyrosine kinase (P00533 25-1210): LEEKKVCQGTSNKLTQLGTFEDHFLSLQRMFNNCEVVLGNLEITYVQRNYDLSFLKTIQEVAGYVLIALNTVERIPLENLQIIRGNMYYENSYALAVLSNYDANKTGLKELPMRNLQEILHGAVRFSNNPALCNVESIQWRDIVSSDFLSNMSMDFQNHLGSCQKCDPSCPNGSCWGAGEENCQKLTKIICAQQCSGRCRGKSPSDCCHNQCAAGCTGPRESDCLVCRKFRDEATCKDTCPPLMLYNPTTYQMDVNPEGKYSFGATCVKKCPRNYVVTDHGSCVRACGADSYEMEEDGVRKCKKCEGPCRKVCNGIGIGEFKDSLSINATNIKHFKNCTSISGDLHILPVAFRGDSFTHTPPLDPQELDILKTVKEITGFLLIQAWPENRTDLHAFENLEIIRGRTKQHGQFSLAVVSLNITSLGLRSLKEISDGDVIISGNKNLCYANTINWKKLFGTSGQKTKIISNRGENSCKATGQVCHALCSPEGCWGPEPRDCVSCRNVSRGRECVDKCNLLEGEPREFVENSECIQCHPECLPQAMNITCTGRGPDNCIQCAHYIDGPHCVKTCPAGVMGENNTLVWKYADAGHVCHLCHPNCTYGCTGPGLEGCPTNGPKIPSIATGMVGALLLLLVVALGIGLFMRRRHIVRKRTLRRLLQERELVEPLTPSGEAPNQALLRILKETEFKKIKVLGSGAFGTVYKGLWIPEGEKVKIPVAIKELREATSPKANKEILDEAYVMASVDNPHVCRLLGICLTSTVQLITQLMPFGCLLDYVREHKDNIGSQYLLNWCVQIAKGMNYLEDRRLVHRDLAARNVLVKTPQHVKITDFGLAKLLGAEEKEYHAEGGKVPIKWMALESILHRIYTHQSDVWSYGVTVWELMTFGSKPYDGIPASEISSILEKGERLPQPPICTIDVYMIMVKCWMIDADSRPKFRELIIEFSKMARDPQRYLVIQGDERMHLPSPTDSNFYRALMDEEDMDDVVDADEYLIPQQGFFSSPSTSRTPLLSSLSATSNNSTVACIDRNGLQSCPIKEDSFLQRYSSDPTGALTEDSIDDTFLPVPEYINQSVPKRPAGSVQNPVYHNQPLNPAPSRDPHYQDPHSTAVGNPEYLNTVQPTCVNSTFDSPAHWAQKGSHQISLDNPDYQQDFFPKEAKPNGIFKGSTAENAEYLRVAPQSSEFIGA

With `CN1C(=O)[C@@]23C[C@]4([C@]56C[C@@]78SS[C@@](C)(C(=O)N7[C@H]5Nc5ccccc56)N(C)C8=O)c5ccccc5N[C@@H]4N2C(=O)[C@]1(C)SS3` [11,11′-Dideoxyverticillin], in series [1], the “Tyrosine kinase inhibitory activity, EGFR” value is reported as “nM range”. Besides, the “Tyrosine kinase inhibitory activity, VEGFR-1/Flt-1” value in series [2] is “nM range”. Moreover, the “Tyrosine kinase inhibitory activity, HER2/ErbB-2” value in series [3] is “µM range”.
Turning to `CC[C@@]1(O)C(=O)OCc2c1cc1n(c2=O)Cc2cc3ccccc3nc2-1` [Camptothecin], the IC50 (commonly the concentration that gives 50% inhibition) at 72 h in “Cytotoxicity assay [4]” came to 130 nM; in the series “Cytotoxicity assay [5]”, 10 nM; in “Cytotoxicity assay [6]” it was 10 nM.
On to `CC[C@@]12SS[C@]3(C(=O)N1C)[C@@H](O)C1(C45c6ccccc6N[C@@H]4N4C(=O)[C@]6([C@@H](C)O)SS[C@]4(C(=O)N6C)[C@H]5O)c4ccccc4N[C@@H]1N3C2=O` (some centres unmarked) [Gliocladicillin C (4), gliocladicillin C], for which the IC50 (in series [7]; on EGFR tyrosine kinase) was above 10000 nM throughout. The “Cytotoxic activity on HepG2” value in [8] is given as “high cytotoxic activity”. Besides, the “Cytotoxic activity on A549” value in the series with A549 (adenocarcinoma) is on record as “high cytotoxic activity”.
Take `CC(O)[C@@]12SS[C@]3(C(=O)N1C)[C@@H](O)[C@]1([C@@]45c6ccccc6N[C@@H]4N4C(=O)[C@]6(C)SS[C@]4(C(=O)N6C)[C@H]5O)c4ccccc4N[C@@H]1N3C2=O` (some centres unmarked) [Sch 52901 (2), Sch 52900]: in [7], the “NF-κB assay activity (in words)” value was “sub-micromolar range” and the IC50 was found to be 500 nM.
Take `COC(=O)[C@H]1[C@@H](O)[C@@]2(O)c3c(OC)cc(O[C@@H]4O[C@@H]([C@H](O)CO)CO[C@H]4OC)cc3O[C@@]2(c2ccc(OC)cc2)[C@@H]1c1ccccc1` [Silvestrol]: the IC50 in “Cytotoxicity assay [9]” and in the series “Cytotoxicity assay [10]” was 10 nM in each case.
`CN1C(=O)[C@]23SS[C@@]1(C)C(=O)N2[C@H]1Nc2ccccc2[C@@]1([C@@]12c4ccccc4N[C@@H]1N1C(=O)[C@@]4(C)SS[C@]1(C(=O)N4C)[C@H]2O)[C@@H]3O` [Verticillin A (3), verticillin A]: in series [7], the “NF-κB assay activity (in words)” value is “sub-micromolar range”. Besides, the IC50 in [7] was 100 nM; at EGFR tyrosine kinase it was above 10000 nM.
Take `CC[C@@]12SS[C@]3(C(=O)N1C)[C@@H](O)[C@]1(C45c6ccccc6N[C@@H]4N4C(=O)[C@@]6(CC)SS[C@@]4(C(=O)N6C)[C@H]5O)c4ccccc4N[C@@H]1N3C2=O` (some centres unmarked) [Verticillin H (1), verticillin H]: the IC50 (in [7]; on EGFR tyrosine kinase) was above 10000 nM throughout.
As for Sch 52901 [Sch 52900 (5)], the IC50 in series [7] is above 10000 nM.
